In ChEMBL document CHEMBL4052830, “Dual Nicotinic Acetylcholine Receptor α4β2 Antagonists/α7 Agonists: Synthesis, Docking Studies, and Pharmacological Evaluation of Tetrahydroisoquinolines and Tetrahydroisoquinolinium Salts” (J Med Chem, 2018):
Activity calls are given as the source filed them. The calls are words filed in the database; no cut-off is given here.

Experiments:
[1] = target: T1, Neuronal acetylcholine receptor subunit alpha-7 (Homo sapiens, UniProt P36544); assay: Agonist activity at human alpha7 nAChR expressed in HEK293 cells co-expressing Ric-3/NACHO assessed as induction of calcium mobilization at 10 uM measured up to 90 secs in presence of PNU-120596 by FLIPR assay; type: cell-based
[2] = target: Nicotinic acetylcholine receptor alpha-4/beta-2 (Mus musculus, UniProt Q8R493+Q9ERK7); assay: Antagonist activity at mouse alpha4beta2 nAChR expressed in HEK293 cells assessed as inhibition of (S)-nicotine-induced […] response measured up to 90 secs by FMP assay; type: cell-based
Method in brief: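 Mouse α4β2 nAChR in stably expressing HEK293T cells, FLIPR Membrane Potential Blue assay. IC50 came from concentration-inhibition curves. Means of 3–5 experiments in duplicate.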

[3] = target: T2, Neuronal acetylcholine receptor; alpha3/beta4 (Rattus norvegicus, UniProt P04757+P12392); assay: Antagonist activity at rat alpha3beta4 nAChR expressed in HEK293 cells assessed as inhibition of (S)-nicotine-induced […] response measured up to 90 secs by FMP assay; type: cell-based
Method in brief: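 Rat α3β4 nAChR in stably expressing HEK293 cells, FLIPR Membrane Potential Blue assay. Antagonist mode against (S)-nicotine at EC70–EC90. IC50 derived from concentration-inhibition curves. Means of 3–5 experiments in duplicate.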

[4] = target: Neuronal acetylcholine receptor; alpha4/beta4 (Rattus norvegicus, UniProt P09483+P12392); assay: Displacement of [3H]epibatidine from rat alpha4beta4 nAChR expressed in HEK293 cell membranes after 4 hrs by scintillation counting method
Method in brief: (§1)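 Membranes from HEK293 lines stably expressing α3β4, α4β4 or α4β2 nAChR, [3H]epibatidine competition binding. Ki came from concentration-inhibition curves. Means of 3–5 experiments in duplicate.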

Mus musculus [5] = assay: Anti-depressant like activity in sc dosed mouse assessed as increase in swimming activity administered 15 mins prior to testing by forced swim test; type: functional, organism-based
Method in brief: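 Mouse forced swim test, n = 9–10 per group, doses 1, 3 and 10 mg/kg. Each mouse was placed in a 16 cm diameter beaker with 20 cm of water at 23.5–24.5 °C for 6 min. Camera-tracked total swim distance was scored after the first minute. Analysed by one-way ANCOVA with planned pairwise comparisons.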

[6] = target: T2, Neuronal acetylcholine receptor; alpha3/beta4; assay: Displacement of [3H]epibatidine from rat alpha3beta4 nAChR expressed in HEK293 cell membranes after 4 hrs by scintillation counting method; method in brief: as §1
[7] = target: Neuronal acetylcholine receptor; alpha4/beta2 (Rattus norvegicus, UniProt P09483+P12390); assay: Displacement of [3H]epibatidine from rat alpha4beta2 nAChR expressed in HEK293 cell membranes after 4 hrs by scintillation counting method; method in brief: as §1
[8] = target: Neuronal acetylcholine receptor; alpha3/beta4 (Rattus norvegicus) (UniProt P04757+P12392); assay: Potency index, ratio of DHbetaE Ki to test compound Ki for rat alpha3beta4 nAChR; type: protein-complex assay
[9] = target: Neuronal acetylcholine receptor; alpha4/beta2 (Rattus norvegicus) (UniProt P09483+P12390); assay: Potency index, ratio of DHbetaE Ki to test compound Ki for rat alpha4beta2 nAChR; type: protein-complex assay
Mus musculus [10] = assay: Anti-depressant like activity in mouse assessed as increase in swimming activity at 10 mg/kg, sc administered 15 mins prior to testing by forced swim test; type: functional, organism-based
Method in brief: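 Mice (n = 9–10) placed singly in a 16 cm beaker filled with water to 20 cm at 23.5–24.5 °C. Total swim distance over the 6 min test was recorded by overhead camera. Analysed by one-way ANCOVA, then planned pairwise comparisons of predicted means.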

[11] = target: Neuronal acetylcholine receptor; alpha4/beta4 (Rattus norvegicus) (UniProt P09483+P12392); assay: Potency index, ratio of DHbetaE Ki to test compound Ki for rat alpha4beta4 nAChR; type: protein-complex assay
[12] = target: T1, Neuronal acetylcholine receptor subunit alpha-7; assay: Agonist activity at human alpha7 nAChR expressed in HEK293 cells co-expressing Ric-3/NACHO assessed as induction of calcium mobilization measured up to 90 secs in presence of PNU-120596 by FLIPR assay; type: cell-based
Method in brief: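 Human α7 nAChR stably co-expressed with Ric-3 and NACHO in HEK293 cells, Ca2+/Fluo-4 fluorescence assay. Assay buffer held 3 μM PNU-120596 (α7 PAM) to slow desensitization. Agonist concentration-response curves gave EC50 and Rmax. Means of 3–5 experiments run in duplicate.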

[13] = Selectivity ratio of IC50 for rat alpha3beta4 nAChR to IC50 for mouse alpha4beta2 nAChR
[14] = target: Neuronal acetylcholine receptor; alpha4/beta2 (Homo sapiens, UniProt P17787+P43681); assay: Displacement of [3H]cytisine from human alpha4beta2 nAChR expressed in human SH-EP1 cell membranes after 75 mins by liquid scintillation spectrometry
[15] = target: T1, Neuronal acetylcholine receptor subunit alpha-7; assay: Agonist activity at human alpha7 nAChR expressed in HEK293 cells co-expressing Ric-3/NACHO assessed as induction of calcium mobilization at 1 to 3 uM measured up to 90 secs in presence of PNU-120596 by FLIPR assay; type: cell-based
[16] = target: T1, Neuronal acetylcholine receptor subunit alpha-7; assay: Agonist activity at human alpha7 nAChR expressed in HEK293 cells co-expressing Ric-3/NACHO assessed as induction of calcium mobilization at >= 10 uM measured up to 90 secs in presence of PNU-120596 by FLIPR assay; type: cell-based
[17] = target: T1, Neuronal acetylcholine receptor subunit alpha-7; assay: Agonist activity at human alpha7 nAChR expressed in HEK293 cells co-expressing Ric-3/NACHO assessed as induction of calcium mobilization at 0.3 to 3 uM measured up to 90 secs in presence of PNU-120596 by FLIPR assay; type: cell-based

T2 sequence (P04757 whole entry): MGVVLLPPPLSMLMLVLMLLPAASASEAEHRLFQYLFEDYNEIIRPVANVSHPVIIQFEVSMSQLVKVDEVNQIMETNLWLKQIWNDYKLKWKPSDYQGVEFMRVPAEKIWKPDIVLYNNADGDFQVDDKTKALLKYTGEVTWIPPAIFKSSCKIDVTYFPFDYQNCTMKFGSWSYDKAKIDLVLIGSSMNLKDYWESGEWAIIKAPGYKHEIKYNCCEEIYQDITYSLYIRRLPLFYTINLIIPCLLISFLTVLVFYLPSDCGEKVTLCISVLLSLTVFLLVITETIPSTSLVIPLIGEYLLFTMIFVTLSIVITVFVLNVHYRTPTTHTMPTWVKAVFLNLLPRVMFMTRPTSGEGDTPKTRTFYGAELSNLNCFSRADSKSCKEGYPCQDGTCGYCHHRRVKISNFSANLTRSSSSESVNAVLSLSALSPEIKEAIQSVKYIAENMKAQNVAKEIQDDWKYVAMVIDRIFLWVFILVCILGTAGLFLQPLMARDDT
T2 sequence (P12392 whole entry): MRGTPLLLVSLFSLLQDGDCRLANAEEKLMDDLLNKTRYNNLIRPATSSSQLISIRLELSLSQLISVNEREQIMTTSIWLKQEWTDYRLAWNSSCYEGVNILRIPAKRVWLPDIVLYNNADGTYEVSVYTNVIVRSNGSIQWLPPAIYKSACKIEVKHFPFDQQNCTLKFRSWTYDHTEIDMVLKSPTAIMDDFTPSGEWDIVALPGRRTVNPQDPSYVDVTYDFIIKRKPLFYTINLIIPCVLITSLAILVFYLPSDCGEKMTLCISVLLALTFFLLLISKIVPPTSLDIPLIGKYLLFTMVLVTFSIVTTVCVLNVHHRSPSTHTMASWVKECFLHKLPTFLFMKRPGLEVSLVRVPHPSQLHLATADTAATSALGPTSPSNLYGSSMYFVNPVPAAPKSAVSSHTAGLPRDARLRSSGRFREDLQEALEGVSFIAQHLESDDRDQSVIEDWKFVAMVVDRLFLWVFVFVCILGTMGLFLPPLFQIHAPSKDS
Sequence of Nicotinic acetylcholine receptor alpha-4/beta-2 (Q9ERK7 whole entry): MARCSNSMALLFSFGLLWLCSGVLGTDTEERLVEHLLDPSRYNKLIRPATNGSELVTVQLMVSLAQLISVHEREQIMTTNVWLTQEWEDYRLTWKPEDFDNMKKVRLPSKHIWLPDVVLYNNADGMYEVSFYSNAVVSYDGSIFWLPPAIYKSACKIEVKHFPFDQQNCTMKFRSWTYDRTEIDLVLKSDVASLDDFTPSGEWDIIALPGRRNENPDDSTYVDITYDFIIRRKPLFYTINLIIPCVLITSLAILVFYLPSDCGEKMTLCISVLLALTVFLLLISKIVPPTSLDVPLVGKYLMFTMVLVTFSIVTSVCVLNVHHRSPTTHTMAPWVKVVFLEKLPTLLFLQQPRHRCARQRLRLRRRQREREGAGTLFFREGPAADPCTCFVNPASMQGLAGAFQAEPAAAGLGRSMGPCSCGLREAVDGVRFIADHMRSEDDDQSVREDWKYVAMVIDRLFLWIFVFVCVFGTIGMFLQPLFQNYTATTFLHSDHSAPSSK
Sequence of Nicotinic acetylcholine receptor alpha-4/beta-2 (Q8R493 whole entry): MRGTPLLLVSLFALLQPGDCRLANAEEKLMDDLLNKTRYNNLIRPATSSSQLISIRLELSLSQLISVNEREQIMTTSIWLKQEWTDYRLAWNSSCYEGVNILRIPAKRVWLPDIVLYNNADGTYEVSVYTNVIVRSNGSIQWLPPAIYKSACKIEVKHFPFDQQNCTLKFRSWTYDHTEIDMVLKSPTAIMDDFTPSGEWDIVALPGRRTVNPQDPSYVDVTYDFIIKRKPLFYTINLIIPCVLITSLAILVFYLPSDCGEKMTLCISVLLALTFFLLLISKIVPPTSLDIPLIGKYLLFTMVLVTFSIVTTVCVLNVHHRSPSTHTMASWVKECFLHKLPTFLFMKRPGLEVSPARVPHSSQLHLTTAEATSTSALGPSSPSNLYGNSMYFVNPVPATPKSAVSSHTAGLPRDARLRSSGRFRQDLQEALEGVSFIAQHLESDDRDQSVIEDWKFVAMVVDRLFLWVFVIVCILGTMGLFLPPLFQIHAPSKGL
Sequence of Neuronal acetylcholine receptor; alpha4/beta4 (P09483 whole entry): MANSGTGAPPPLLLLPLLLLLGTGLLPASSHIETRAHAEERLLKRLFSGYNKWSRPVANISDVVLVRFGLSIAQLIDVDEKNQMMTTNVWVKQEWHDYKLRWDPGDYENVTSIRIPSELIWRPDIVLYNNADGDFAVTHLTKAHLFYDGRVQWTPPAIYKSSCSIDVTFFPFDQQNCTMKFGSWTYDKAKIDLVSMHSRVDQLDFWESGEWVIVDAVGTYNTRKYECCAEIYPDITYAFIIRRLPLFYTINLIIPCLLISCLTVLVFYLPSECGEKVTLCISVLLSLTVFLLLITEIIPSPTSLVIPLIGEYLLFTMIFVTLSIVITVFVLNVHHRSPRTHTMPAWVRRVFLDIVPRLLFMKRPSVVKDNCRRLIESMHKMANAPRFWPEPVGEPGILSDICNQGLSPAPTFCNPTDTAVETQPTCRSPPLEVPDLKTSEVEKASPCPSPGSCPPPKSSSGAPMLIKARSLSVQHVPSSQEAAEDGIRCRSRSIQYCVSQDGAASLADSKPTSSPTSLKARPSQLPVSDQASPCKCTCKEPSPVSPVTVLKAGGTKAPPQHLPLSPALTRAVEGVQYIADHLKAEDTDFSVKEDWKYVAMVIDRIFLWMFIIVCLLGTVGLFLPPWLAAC
Sequence of Neuronal acetylcholine receptor; alpha4/beta4 (P12392 whole entry): as the sequence (P12392 whole entry) above
Sequence of Neuronal acetylcholine receptor; alpha4/beta2 (Rattus norvegicus, UniProt P09483+P12390) (P09483 whole entry): as the sequence (P09483 whole entry) above
Sequence of Neuronal acetylcholine receptor; alpha4/beta2 (Rattus norvegicus, UniProt P09483+P12390) (P12390 whole entry): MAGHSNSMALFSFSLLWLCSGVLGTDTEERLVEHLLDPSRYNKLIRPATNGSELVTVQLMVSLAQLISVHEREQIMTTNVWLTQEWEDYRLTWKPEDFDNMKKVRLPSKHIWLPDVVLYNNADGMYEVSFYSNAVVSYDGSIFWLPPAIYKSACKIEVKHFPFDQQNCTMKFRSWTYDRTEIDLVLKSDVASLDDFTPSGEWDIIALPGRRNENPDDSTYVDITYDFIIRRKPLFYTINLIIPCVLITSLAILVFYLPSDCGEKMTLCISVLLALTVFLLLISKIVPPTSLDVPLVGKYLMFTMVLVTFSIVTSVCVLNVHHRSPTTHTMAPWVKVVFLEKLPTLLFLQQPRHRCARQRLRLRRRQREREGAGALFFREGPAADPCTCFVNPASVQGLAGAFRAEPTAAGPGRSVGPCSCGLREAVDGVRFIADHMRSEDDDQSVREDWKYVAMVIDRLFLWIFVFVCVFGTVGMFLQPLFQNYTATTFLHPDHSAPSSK
T1 sequence (P36544 whole entry): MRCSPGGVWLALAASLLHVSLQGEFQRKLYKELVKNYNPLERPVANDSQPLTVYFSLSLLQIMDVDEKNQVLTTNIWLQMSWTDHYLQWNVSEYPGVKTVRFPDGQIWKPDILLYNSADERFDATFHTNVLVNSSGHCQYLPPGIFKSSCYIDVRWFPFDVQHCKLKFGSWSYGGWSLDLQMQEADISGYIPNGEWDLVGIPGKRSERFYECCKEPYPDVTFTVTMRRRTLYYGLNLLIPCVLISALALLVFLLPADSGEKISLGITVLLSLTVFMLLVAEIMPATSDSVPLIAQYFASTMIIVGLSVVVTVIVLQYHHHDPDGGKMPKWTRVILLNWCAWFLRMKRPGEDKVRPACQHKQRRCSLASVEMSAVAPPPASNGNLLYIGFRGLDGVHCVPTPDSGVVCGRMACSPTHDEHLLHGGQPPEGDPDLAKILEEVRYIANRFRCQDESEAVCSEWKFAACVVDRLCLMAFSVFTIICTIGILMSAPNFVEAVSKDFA
Sequence of Neuronal acetylcholine receptor; alpha4/beta2 (Homo sapiens, UniProt P17787+P43681) (P17787 whole entry): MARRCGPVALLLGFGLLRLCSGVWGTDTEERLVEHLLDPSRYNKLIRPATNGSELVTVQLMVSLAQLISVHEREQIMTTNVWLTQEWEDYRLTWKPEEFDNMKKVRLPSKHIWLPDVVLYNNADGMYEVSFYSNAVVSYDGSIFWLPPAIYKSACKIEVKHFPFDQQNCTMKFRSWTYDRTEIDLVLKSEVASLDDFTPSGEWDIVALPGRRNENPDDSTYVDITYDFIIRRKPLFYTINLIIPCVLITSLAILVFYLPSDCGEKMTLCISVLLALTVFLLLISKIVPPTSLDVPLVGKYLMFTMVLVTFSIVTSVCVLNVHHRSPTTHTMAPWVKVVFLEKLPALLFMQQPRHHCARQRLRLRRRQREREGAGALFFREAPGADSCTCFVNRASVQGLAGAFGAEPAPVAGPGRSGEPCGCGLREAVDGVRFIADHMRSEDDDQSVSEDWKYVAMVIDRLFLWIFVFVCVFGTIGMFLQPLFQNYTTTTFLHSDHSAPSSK
Sequence of Neuronal acetylcholine receptor; alpha4/beta2 (Homo sapiens, UniProt P17787+P43681) (P43681 whole entry): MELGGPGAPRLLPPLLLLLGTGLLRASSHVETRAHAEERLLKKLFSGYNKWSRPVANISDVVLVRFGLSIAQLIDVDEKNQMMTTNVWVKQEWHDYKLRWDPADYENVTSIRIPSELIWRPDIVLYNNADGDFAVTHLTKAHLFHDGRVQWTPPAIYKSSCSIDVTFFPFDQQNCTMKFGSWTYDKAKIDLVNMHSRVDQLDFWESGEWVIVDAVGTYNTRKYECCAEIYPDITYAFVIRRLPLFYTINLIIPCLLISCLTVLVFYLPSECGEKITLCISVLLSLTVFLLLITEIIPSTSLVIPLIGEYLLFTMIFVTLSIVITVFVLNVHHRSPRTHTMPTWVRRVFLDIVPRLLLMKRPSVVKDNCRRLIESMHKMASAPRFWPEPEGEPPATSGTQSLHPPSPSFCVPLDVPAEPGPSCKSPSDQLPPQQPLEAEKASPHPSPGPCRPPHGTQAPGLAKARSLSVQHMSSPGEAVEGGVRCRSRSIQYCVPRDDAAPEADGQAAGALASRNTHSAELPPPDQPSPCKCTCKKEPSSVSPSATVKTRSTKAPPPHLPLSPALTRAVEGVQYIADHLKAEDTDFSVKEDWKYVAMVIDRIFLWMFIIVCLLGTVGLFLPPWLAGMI

With `c1c2c(cc3c1OCO3)[C@H]1CCCN1CC2` the Activity [1] was “Active”, the IC50 [2] was 1.3 µM and the IC50 [3] was > 100 µM. For the same compound, the Ki [4] was 6.6 µM, the Activity (Mus musculus [5]) was “Dose-dependent effect” and the Ki [6] was 100 µM. It also gave a Ki [7] of 0.17 µM.
For `C[N+]12CCC[C@@H]1c1cc3c(cc1CC2)OCO3` (stereo partly drawn), the Ratio Ki [8] was 10, the Ratio Ki [9] was 10 and the IC50 [2] was 0.22 µM. For the same compound, the Activity (Mus musculus [10]) was “Active”, the Ratio Ki [11] was 10 and the EC50 [12] was 1.6 µM. The IC50 [3] was 50 µM, the Ki [4] was 2.7 µM and the Ratio IC50 [13] was 230. The Ki [6] was 11 µM and the Ki [7] was 0.045 µM.
Compound `COc1cc2c(cc1O)CCN1CC=C3C=C[C@H](OC)C[C@]321` [ERYSODINE] has a Ki [14] of 0.05 µM.
In the case of `COc1cc2c(cc1OCc1ccccc1)CC[N+](C)(C)C2`, the IC50 [2] is reported as 7.2 µM, the Activity [15] is reported as “Dose-dependent effect” and the Activity [16] is reported as “inactive”. The Activity [17] was “Dose-dependent effect”, the IC50 [3] was > 300 µM and the Ki [4] was 50 µM. It also gave a Ki [6] of 30 µM and a Ki [7] of 0.47 µM.
For `COc1ccc(CC2c3cc(OC)c(OC)cc3CC[N+]2(C)C)cc1OC` (stereo not drawn), the Activity [1] was “Active”, the IC50 [2] was > 100 µM and the IC50 [3] was > 100 µM. The Ki [4] was > 100 µM, the Ki [6] was > 100 µM and the Ki [7] was > 100 µM.
